This note sets out measurements from ChEMBL document CHEMBL4819034, “Tricyclic-Carbocyclic RORγt Inverse Agonists-Discovery of BMS-986313” (J Med Chem, 2021).

A short description of data set [1]: Metabolic stability in mouse liver microsomes assessed as parent compound remaining. Format: ADME, Microsome. The procedure, abridged: (§1)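 Test compound at 0.5 μM initial concentration incubated with human, mouse or rat liver microsomes (protein 1 mg/mL). Metabolic stability reported as percent of parent compound remaining after incubation.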
For orientation: Liver microsomes are vesicles of endoplasmic reticulum, rich in cytochrome P450 enzymes.

A short description of data set [2]: Metabolic stability in rat liver microsomes assessed as parent compound remaining. It counts as ADME, Microsome. The procedure, abridged: as §1
Data set [3] in a line: Half life in human liver microsomes. Format: ADME, Microsome. The procedure, abridged:
(§2)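 Liver microsome half-life (min) measured in human, mouse, rat, dog and cyno liver microsomes.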

Data set [4] is described as follows: Half life in dog liver microsomes. It counts as ADME, Canis lupus familiaris, Microsome. In short, it runs like this:
as §2

Data set [5] has as its target T1, Nuclear receptor ROR-alpha (Homo sapiens, UniProt P35398).
T1 sequence (P35398 whole entry): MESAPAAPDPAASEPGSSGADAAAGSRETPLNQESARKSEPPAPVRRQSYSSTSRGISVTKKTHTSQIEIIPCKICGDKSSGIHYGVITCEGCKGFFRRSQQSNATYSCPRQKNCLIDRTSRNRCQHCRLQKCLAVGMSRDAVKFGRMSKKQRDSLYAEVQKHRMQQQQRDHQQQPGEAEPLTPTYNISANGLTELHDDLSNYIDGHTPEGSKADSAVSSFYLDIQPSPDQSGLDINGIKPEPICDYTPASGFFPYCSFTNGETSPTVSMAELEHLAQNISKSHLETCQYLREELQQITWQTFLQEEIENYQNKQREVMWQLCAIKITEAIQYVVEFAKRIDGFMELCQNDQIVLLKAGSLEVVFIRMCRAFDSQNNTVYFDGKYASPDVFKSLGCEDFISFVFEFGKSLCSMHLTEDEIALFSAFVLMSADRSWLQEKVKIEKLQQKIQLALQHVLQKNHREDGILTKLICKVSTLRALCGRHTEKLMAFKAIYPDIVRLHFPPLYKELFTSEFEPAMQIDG
Kind of data set: Inverse agonist activity at Gal4-fused RORalpha (unknown origin).

The target in data set [6] is T2, Nuclear receptor ROR-beta (Homo sapiens, UniProt Q92753).
T2 sequence (Q92753 whole entry): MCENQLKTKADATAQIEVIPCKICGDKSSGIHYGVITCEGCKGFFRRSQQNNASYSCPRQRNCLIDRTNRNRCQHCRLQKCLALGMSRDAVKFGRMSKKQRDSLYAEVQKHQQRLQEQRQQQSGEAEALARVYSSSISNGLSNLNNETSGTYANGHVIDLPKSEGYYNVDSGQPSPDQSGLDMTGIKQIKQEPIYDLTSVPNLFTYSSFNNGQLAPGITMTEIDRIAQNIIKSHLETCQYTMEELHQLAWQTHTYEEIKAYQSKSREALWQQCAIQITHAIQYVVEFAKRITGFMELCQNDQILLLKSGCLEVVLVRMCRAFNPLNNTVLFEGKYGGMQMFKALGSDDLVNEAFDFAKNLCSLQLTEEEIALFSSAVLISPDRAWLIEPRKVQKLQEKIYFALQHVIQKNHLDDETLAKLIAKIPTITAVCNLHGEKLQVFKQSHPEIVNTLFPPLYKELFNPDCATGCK
Kind of data set: Inverse agonist activity at Gal4-fused RORbeta (unknown origin).

For data set [7], the target named is Voltage-gated inwardly rectifying potassium channel KCNH2 (Homo sapiens, UniProt Q12809). Kind of data set: Inhibition of human ERG by patch-clamp assay.
Data set [8] in a line: Volume of distribution at steady state in mouse at 2 mg/kg, iv. It counts as ADME, organism-based. As to conditions: in vivo, read-out: Vdss. The procedure, abridged:
(§3)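 Single intravenous dose: mouse and rat 2 mg/kg, dog and cynomolgus 1 mg/kg. Steady-state volume of distribution was derived from the IV arm. Values are means from three or more animals.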

Data set [9] in a line: Cmax in mouse at 4 mg/kg, po. Details: route oral, dose 4 mg/kg. Format: ADME, organism-based. The following applies: in vivo. In short, it runs like this: (§4)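 Single-dose PK, IV and PO. Doses: mouse and rat 2 mg/kg IV / 4 mg/kg PO; dog and cyno 1 mg/kg IV, with 1 or 2 mg/kg PO.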
Data set [10] in a line: AUC (0 to 24 hrs) in rat at 4 mg/kg, po. Format: ADME, organism-based. Details: time < 24 hr, route oral, dose 4 mg/kg. The following applies: in vivo.
The nature of data set [11]: Volume of distribution at steady state in dog at 1 mg/kg, iv. Format: ADME, organism-based, Canis lupus familiaris. As to conditions: in vivo, read-out: Vdss. The procedure, abridged:
as §3

Data set [12] is described as follows: AUC (0 to 24 hrs) in cynomolgus monkey at 2 mg/kg, po. Format: ADME, organism-based, Macaca fascicularis. Details: time < 24 hr, route oral, dose 2 mg/kg. As to conditions: in vivo.
Data set [13] in a line: Oral bioavailability in cynomolgus monkey at 2 mg/kg. As to conditions: in vivo. Format: ADME, organism-based, Macaca fascicularis. In short, it runs like this:
as §4

For data set [14], the system named is Mus musculus. Put plainly: Protection against imiquimod-induced C57BL/6 mouse model of psoriasis assessed as inhibition of skin thickening at 10 mg/kg, po BID for 7 days and measured every day for 8 days relative to control. Format: functional. The following applies: C57BL/6, po, 168 h, time 7 day.
For data set [15], the system named is Mus musculus. Kind of data set: Protection against imiquimod-induced C57BL/6 mouse model of psoriasis assessed as change in skin thickness at 5 mg/kg, po BID for 7 days and measured every day for 8 days relative to control. It counts as functional. As to conditions: time 7 day.
The subject of data set [16] is Mus musculus. Put plainly: Protection against imiquimod-induced C57BL/6 mouse model of psoriasis assessed as reduction in IL-17A mRNA levels at 20 mg/kg, po BID for 7 days by RT-PCR analysis relative to control. It counts as functional. Details: scale not given: the % may be the effect or the level left. The following applies: time 7 day.
Data set [17] has as its system Mus musculus. Kind of data set: Protection against imiquimod-induced C57BL/6 mouse model of psoriasis assessed as reduction in IL-17F mRNA levels at 20 mg/kg, po BID for 7 days by RT-PCR analysis relative to control. It counts as functional. Details: scale not given: the % may be the effect or the level left. As to conditions: time 7 day.
Data set [18] has as its system Mus musculus. Kind of data set: Protection against recombinant human IL23-induced acanthosis C57BL/6 mouse model assessed as inhibition of ear thickening at 6 mg/kg, po BID for 10 days and measured every other day relative to control. Format: functional. As to conditions: C57BL/6, po, 240 h, time 10 day. The procedure, abridged:
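IL-23 ear-injection acanthosis model in C57BL/6 mice with BID oral dosing. Ear thickness % change was recorded every other day, before each next injection, from a day 0 baseline. Inhibition of ear thickening was calculated against the placebo arm from the area under the curve over the study duration.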

Data set [19] has as its system Mus musculus. Put plainly: Protection against recombinant human IL23-induced acanthosis C57BL/6 mouse model assessed as change in ear thickness score at 15 mg/kg, po BID for 10 days and measured every other day relative to control. Format: functional. The following applies: time 10 day. In short, it runs like this: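 IL-23 was injected into the ear of C57BL/6 mice to induce dermal inflammation and epidermal hyperplasia. Ear thickness was measured at baseline on day 0, then as % change every other day before each next ear injection. Oral dosing was BID.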

In data set [20] the test system is Mus musculus. Put plainly: Protection against recombinant human IL23-induced acanthosis C57BL/6 mouse model assessed as reduction in IL-17A mRNA levels at 6 mg/kg, po BID BID for 10 days by qRT-PCR analysis relative to control. Format: functional. Details: scale not given: the % may be the effect or the level left. The following applies: time 10 day. In short, it runs like this:
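In the IL-23 ear-injection model in C57BL/6 mice with BID oral dosing, ear tissue was collected from all animals at study end on day 10. IL-17A and IL-17F mRNA expression was quantified by qPCR and compared with the placebo arm.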
For orientation: Quantitative PCR measures a nucleic acid by following its amplification.

SMILES strings stand for the structures.

Sequence of Voltage-gated inwardly rectifying potassium channel KCNH2 (Q12809 whole entry): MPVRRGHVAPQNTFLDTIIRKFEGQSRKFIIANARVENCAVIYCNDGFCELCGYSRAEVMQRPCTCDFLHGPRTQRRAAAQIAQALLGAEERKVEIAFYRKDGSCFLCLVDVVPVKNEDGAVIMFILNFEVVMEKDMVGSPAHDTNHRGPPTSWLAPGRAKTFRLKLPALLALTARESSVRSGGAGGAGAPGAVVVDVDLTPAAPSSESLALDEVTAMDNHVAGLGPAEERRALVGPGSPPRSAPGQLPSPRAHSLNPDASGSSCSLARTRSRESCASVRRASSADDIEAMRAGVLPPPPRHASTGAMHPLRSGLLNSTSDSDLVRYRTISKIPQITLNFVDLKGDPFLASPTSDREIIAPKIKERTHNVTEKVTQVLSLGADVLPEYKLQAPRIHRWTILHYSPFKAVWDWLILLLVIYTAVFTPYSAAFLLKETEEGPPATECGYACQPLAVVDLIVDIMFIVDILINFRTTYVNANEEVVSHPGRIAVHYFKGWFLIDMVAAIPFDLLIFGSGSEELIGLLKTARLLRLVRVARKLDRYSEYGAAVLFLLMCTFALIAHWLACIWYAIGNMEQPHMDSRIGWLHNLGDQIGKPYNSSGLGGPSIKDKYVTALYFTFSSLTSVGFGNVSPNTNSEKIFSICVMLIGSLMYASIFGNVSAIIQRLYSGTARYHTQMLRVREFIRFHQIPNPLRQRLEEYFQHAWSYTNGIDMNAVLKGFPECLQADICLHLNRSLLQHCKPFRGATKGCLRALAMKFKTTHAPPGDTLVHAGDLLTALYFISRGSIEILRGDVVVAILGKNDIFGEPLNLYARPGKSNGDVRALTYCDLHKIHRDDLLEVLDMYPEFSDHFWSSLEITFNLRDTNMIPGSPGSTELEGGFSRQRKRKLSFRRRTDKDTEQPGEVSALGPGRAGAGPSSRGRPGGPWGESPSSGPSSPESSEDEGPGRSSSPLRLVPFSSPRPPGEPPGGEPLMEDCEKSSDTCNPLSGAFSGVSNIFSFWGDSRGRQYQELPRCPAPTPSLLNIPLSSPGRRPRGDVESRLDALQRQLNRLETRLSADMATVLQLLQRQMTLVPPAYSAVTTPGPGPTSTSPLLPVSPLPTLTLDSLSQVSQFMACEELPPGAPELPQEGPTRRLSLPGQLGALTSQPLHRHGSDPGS

On to `CC(C)(O)C(=O)N[C@@H]1CC[C@@]2(S(=O)(=O)c3ccc(F)cc3)c3ccc(C(F)(C(F)(F)F)C(F)(F)F)cc3CC[C@@H]12`, for which the results for the Stabilty in [1] and in data set [2] were 92% and 100%, respectively. Further, the half-life in [3] and in [4] was 2 h each time. Moreover, the half-maximal effective concentration (EC50) in data set [5] and in [6] was over 10 µM in each case. In [7], the midpoint of inhibition, the IC50, lay at 19 µM. The Vd in data set [8] is 3 L/kg; in data set [11], 3.2 L/kg. In addition, the Cmax (in general, the maximum level reached in the sampled fluid or tissue) in data set [9] came to 2200 nM. Also, the area under the curve AUC(0-t) (commonly the area under the concentration-time curve up to a stated or last time point) at 24 h in data set [10] turned out to be 17 µM·h; in data set [12], 18 µM·h. In data set [13], the bioavailability (commonly dose-corrected exposure relative to a reference, in per cent) was found to be 75%. Moreover, in the data set on Mus musculus [14], the inhibition in vivo (in general, the relative decrease from the control value, in per cent) at 10 mg/kg came out at 39.6%. For the same compound, the Activity in the data set on Mus musculus [15] was 67.2%; with Mus musculus [16], 91.5%; in the data set with Mus musculus [17] it was 97.9%; in the data set with Mus musculus [19] it was 66.8%; in the data set on Mus musculus [20] it was 64.9%. Also, in the data set on Mus musculus [18], the inhibition in vivo at 6 mg/kg was found to be 43.4%.
